Series [1] relates to Staphylococcus aureus. In words: Anti-virulence activity against Staphylococcus aureus USA300 assessed as decrease in cell-wall anchored SpA level at 25 to 200 uM by FITC-labelled human IgG based […]. Particulars: dose 25-200 µM. It is filed as functional, organism-based. An outline of the steps:
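S. aureus grown in TSB (1:1000 dilution) with inhibitor until A600 1.0. Washed cells incubated with FITC-labelled human IgG in PBS for 30 min at room temperature in the dark, rinsed, and read by fluorescence. Three technical replicates, three independent experiments. Mean ± SEM, unpaired two-tailed Student's t test (n = 3).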
In general terms: Immunoblotting shows a protein as a band on a membrane.

In series [2] the test system is Sortase A (Staphylococcus aureus), Q9S446 [UNDEFINED MUTATION]. Kind of series: Irreversible inhibition of recombinant Staphylococcus aureus sortase A deltaN24 expressed in Escherichia coli BL21(DE3) cells using Abz-LPATG-Dnp as substrate assessed as […] preincubated for 60 mins followed by substrate addition and measured every 1 min for 15 mins by fluorescence intensity based assay. Conditions: time 75.0 min. An outline of the steps: (§1)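 Variable inhibitor concentrations incubated with SaSrtAΔN24 or SpSrtAΔN81 for different times, followed by FRET enzyme kinetics with Abz-LPATG-Dnp. kobs fitted as kinact × [I]/(KI + [I]) to give kinact and KI.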

For a further series, the system named is Streptococcus pyogenes. Kind of series: Irreversible inhibition of recombinant Streptococcus pyogenes sortase A deltaN81 expressed in Escherichia coli BL21(DE3) cells using Abz-LPATG-Dnp as substrate assessed as Kinact/Ki ratio preincubated for 60 mins followed by substrate addition and measured every 1 min for 15 mins by fluorescence intensity based assay. Particulars: time 75.0 min. The method, boiled down: as §1

The nature of series [3]: Toxicity in Galleria mellonella larvae assessed as survivability measured after 120 hrs. The method, boiled down:
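G. mellonella larvae (2-2.5 cm, creamy), starved 24 h, injected with 10 µL compound in vehicle (5% DMSO, 20% PEG300, 75% PBS with 6.6% solutol HS-15). Kept at 37 °C; survival and appearance recorded over 120 h with photography. Three independent experiments.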

Series [4] can be described thus: Inhibition of recombinant Streptococcus pyogenes sortase A deltaN81 transpeptidation expressed in Escherichia coli BL21 (DE3) cells using Abz-LPATG-Dnp as substrate preincubated for 20 mins followed by substrate addition and measured every 1 min for 15 mins by FRET assay. An outline of the steps:
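His-tagged enzyme purified by Ni-NTA and gel filtration. 1 µM SrtA preincubated with compound (0.05–50 µM) for 20 min at room temperature in 50 mM Tris-HCl pH 7.5, 150 mM NaCl, 5 mM CaCl2. Reaction started with 10 µM Abz-LPATG-Dnp, read at ex 309/em 420 nm. IC50 from a sigmoidal dose–response fit; triplicates, two experiments.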

The subject of series [5] is Staphylococcus aureus. Kind of series: Anti-infectivity against methicillin-resistant Staphylococcus aureus USA300 infected in Galleria mellonella larvae assessed as survival at 12.5 mg/kg and measured after 120 hrs. In kind it is functional, organism-based. The method, boiled down: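 G. mellonella larvae (2-2.5 cm, creamy), starved 24 h at room temperature. S. aureus grown in TSB to A600 1.0, washed and resuspended in PBS, premixed with compound in vehicle (5% DMSO, 20% PEG300, 75% PBS with 6.6% solutol HS-15). Injected into last proleg at about 1 × 10^6 CFU/larva (Newman) or 1 × 10^7 CFU/larva (USA300). Groups of 15 kept at 37 °C, survival recorded 120 h, Mantel–Cox test.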

The nature of series [6]: Selectivity ratio of Ki for irreversible inhibition of recombinant Staphylococcus aureus sortase A deltaN24 expressed in Escherichia coli BL21(DE3) cells to Ki for irreversible inhibition of recombinant Streptococcus pyogenes sortase A deltaN81 expressed in Escherichia coli BL21(DE3) cells.
For series [7], the system named is Staphylococcus aureus. In words: Irreversible inhibition of recombinant Staphylococcus aureus sortase A deltaN24 C184A mutant expressed in Escherichia coli BL21(DE3) cells assessed as thermal stabilization by measuring change in melting temperature incubated for 15 mins by Nano DSF assay. An outline of the steps:
(§2)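 40 µg SaSrtAΔN24 (wild type or C184A) in 100 µL 50 mM Tris-HCl pH 9.0, 150 mM NaCl, 5 mM CaCl2 incubated with compound for 15 min at room temperature, then centrifuged. Label-free nanoDSF read at 330/350 nm while ramping 30–90 °C at 2 °C per min. Tm taken from the first derivative of the ratio.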

The nature of series [8]: Irreversible inhibition of recombinant Streptococcus pyogenes sortase A deltaN81 expressed in Escherichia coli BL21(DE3) cells using Abz-LPATG-Dnp as substrate preincubated for 20 mins followed by substrate addition and measured every 1 min for 15 mins by FRET-based assay.
Series [9] addresses T1, Sortase A (Staphylococcus aureus, UniProt Q9S446). Kind of series: Inhibition of recombinant Staphylococcus aureus sortase A deltaN24 transpeptidation expressed in Escherichia coli BL21 (DE3) cells using IsdA64 to 323 as substrate preincubated for 20 mins followed by substrate addition and measured after 1.5 hrs by SDS-PAGE-based assay. The method, boiled down: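 SrtA (200 µg mL-1) preincubated with inhibitor (1–50 µM) for 20 min at room temperature in Tris pH 7.5, NaCl, CaCl2 buffer. IsdA64-323 (300 µg mL-1 final) and 3 mM (Gly)3 added, incubated at 37 °C for 1.5 h, then run on 12% SDS-PAGE. IC50 from band quantification of precursor and mature product. Two independent experiments.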

Series [10] concerns Staphylococcus aureus. Kind of series: […] activity against compound pretreated wild type Staphylococcus aureus Newman infected in Galleria mellonella larvae assessed as pathogenicity by measuring melanization after 24 hrs of bacterial injection. In kind it is functional, organism-based. The method, boiled down:
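S. aureus diluted 1:1000 with or without compound and grown to A600 1.0. 10 µL of a 1 × 10^7 CFU mL-1 PBS suspension injected into the last proleg of starved larvae, held at 37 °C. Larvae chilled on ice and photographed at 24 h to score melanization. ΔsrtA strain used as control.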

Series [11] concerns the target T1, Sortase A. In words: Irreversible inhibition of recombinant Staphylococcus aureus sortase A deltaN24 expressed in Escherichia coli BL21(DE3) cells using Abz-LPATG-Dnp as substrate assessed as inactivation constant preincubated for 60 mins followed by substrate addition and measured every 1 min for 15 mins by fluorescence intensity based assay. The method, boiled down:
as §1

In series [12] the test system is Staphylococcus aureus. In words: Antibacterial activity against Staphylococcus aureus Newman assessed as inhibition of bacterial growth incubated for 16 to 18 hrs. In kind it is functional. Particulars: time 16-18 hrs. The method, boiled down: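 Broth microdilution: S. aureus in TSB, E. coli in LB. Overnight cultures diluted 1:1000, grown at 37 °C to A600 0.6, then diluted 1:400 into two-fold compound dilutions. Incubated 16–18 h at 37 °C without shaking. MIC taken as the lowest concentration with no visible growth. Two independent experiments.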

The nature of series [13]: Selectivity ratio of Kinact for irreversible inhibition of recombinant Staphylococcus aureus sortase A deltaN24 expressed in Escherichia coli BL21(DE3) cells to Kinact for irreversible inhibition of recombinant Streptococcus pyogenes sortase A deltaN81 expressed in Escherichia coli BL21(DE3) cells.
Series [14] deals with Sortase A (Staphylococcus aureus), Q9S446 [UNDEFINED MUTATION]. Kind of series: Irreversible inhibition of recombinant Staphylococcus aureus sortase A deltaN24 expressed in Escherichia coli BL21(DE3) cells assessed as thermal stabilization by measuring change in melting temperature incubated for 15 mins by Nano DSF assay. The method, boiled down: as §2
For orientation: In DSF a fluorescence change marks the thermal transition of the protein.

Structures are written as SMILES. The source made the active and inactive calls. The rule behind the calls is not given here.

As a reminder, the IC50 is the midpoint of a concentration-inhibition curve. A word on the ΔTm: it is the change in melting temperature against a reference sample. For orientation: MIC means the lowest concentration that inhibits growth of the organism. `COc1ccc(/C=C/C=C2C(=O)NC(=O)NC2=O)cc1`: the result in the series on Staphylococcus aureus [1], in the series with Staphylococcus aureus [5] and with Staphylococcus aureus [10] was Active. Besides, the Ratio in series [2] was 0.075 µM⁻¹ min⁻¹; with Streptococcus pyogenes, 0.064 µM⁻¹ min⁻¹; in series [6], 4; in series [13] it was 4. For the same molecule, the Activity entry in series [3] is “Non-Toxic”. The IC50 in series [4] came out at 1370 nM; in series [8] it was 2300 nM; on Sortase A [9] it was 2650 nM. Moreover, the ΔTm in the series on Staphylococcus aureus [7] was -0.1 °C; in series [14], 4.1 °C. In addition, at Sortase A [11], the Ki is 2450 nM. The MIC in the series on Staphylococcus aureus [12] is greater than 512 µg/mL.

The values are drawn from ChEMBL document CHEMBL5107962, “Covalent sortase A inhibitor ML346 prevents Staphylococcus aureus infection of Galleria mellonella” (RSC Med Chem, 2022).
